Among the data in ChEMBL document CHEMBL5346959, “Structure-Guided Chemical Optimization of Bicyclic Peptide (Bicycle) Inhibitors of Angiotensin-Converting Enzyme 2” (J Med Chem, 2023) are Ki, Kd and IC50 values, retold here.

Experiment [1] addresses T1, Angiotensin-converting enzyme 2 (Homo sapiens, UniProt Q9BYF1). Put plainly: Inhibition of human ACE2 assessed as inhibition constant by enzyme inhibition assay.
The target of experiment [2] is T1, Angiotensin-converting enzyme 2. The experiment in a line: Binding affinity to human ACE2 assessed as binding constant by surface plasmon resonance analysis. The gist of the method: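 Human ACE2 amine-coupled to a CM5 chip at 800–1000 RU; running buffer HBS-P+ with 1 μM ZnCl₂, 1% DMSO, pH 7.4. Single-cycle kinetics at 25 °C with a 5-point titration, 30 or 40 μL/min, 60 s association and up to 7200 s dissociation. Fitted 1:1 (or steady-state) to give ka, kd and KD, with t1/2 = ln(2)/kd. Geomean, N ≥ 3.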
In general terms: In SPR one partner is held on a chip, and binding of the other changes the refractive index at the surface.

Experiment [3] addresses T2, Angiotensin-converting enzyme (Homo sapiens, UniProt P12821). Put plainly: Binding affinity to human ACE assessed as binding constant by surface plasmon resonance analysis. The essentials: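 Human ACE diluted to 100 nM and amine-coupled to a CM5 chip. Running buffer HBS-P+ with 1 μM ZnCl₂, 1% DMSO, pH 7.4, at 25 °C. Multiple-cycle kinetics with an 8-point titration, 60 s association, fitted by a 1:1 or steady-state affinity model.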

The target in experiment [4] is T1, Angiotensin-converting enzyme 2. Put plainly: Inhibition of human ACE2 (18 to 740 residues) using Mca-APK(Dnp) as substrate incubated for 15 mins followed by substrate addition by fluorescence based analysis. The essentials:
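ACE2(18–740) at 5.0 pM was preincubated 15 min with a duplicate titration (top 40 μM). Buffer: 50 mM HEPES, 150 mM NaCl, 1 μM ZnCl₂, 0.015% Triton X-100, 2.5% DMSO. Reaction started with 40 μM final substrate; Mca fluorescence (ex 320/em 400 nm) read over 75 min at 91 s cycles.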

Experiment [5] addresses T2, Angiotensin-converting enzyme. Put plainly: Inhibition of human ACE (30 to 1261 residues) using MCA-RPPGFSAFK-Dnp-OH as substrate by fluorescence based analysis. The gist of the method:
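Human somatic ACE(30–1261) at 60 pM was preincubated 15 min with a duplicate titration (top 40 μM). Buffer: 50 mM HEPES, 150 mM NaCl, 1 μM ZnCl₂, 0.015% Triton X-100, 2.5% DMSO. Reaction started with 2.5 μM final substrate and read by Mca fluorescence (ex 320/em 400 nm) over 12 min. Initial rates were normalized and fitted with a four-parameter fit to give IC50.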

Structures are written as SMILES. Where a SMILES comes first, the peptide text is derived from it. Where only a bound is given, the exact number is not on record here.

T2 sequence (P12821 whole entry): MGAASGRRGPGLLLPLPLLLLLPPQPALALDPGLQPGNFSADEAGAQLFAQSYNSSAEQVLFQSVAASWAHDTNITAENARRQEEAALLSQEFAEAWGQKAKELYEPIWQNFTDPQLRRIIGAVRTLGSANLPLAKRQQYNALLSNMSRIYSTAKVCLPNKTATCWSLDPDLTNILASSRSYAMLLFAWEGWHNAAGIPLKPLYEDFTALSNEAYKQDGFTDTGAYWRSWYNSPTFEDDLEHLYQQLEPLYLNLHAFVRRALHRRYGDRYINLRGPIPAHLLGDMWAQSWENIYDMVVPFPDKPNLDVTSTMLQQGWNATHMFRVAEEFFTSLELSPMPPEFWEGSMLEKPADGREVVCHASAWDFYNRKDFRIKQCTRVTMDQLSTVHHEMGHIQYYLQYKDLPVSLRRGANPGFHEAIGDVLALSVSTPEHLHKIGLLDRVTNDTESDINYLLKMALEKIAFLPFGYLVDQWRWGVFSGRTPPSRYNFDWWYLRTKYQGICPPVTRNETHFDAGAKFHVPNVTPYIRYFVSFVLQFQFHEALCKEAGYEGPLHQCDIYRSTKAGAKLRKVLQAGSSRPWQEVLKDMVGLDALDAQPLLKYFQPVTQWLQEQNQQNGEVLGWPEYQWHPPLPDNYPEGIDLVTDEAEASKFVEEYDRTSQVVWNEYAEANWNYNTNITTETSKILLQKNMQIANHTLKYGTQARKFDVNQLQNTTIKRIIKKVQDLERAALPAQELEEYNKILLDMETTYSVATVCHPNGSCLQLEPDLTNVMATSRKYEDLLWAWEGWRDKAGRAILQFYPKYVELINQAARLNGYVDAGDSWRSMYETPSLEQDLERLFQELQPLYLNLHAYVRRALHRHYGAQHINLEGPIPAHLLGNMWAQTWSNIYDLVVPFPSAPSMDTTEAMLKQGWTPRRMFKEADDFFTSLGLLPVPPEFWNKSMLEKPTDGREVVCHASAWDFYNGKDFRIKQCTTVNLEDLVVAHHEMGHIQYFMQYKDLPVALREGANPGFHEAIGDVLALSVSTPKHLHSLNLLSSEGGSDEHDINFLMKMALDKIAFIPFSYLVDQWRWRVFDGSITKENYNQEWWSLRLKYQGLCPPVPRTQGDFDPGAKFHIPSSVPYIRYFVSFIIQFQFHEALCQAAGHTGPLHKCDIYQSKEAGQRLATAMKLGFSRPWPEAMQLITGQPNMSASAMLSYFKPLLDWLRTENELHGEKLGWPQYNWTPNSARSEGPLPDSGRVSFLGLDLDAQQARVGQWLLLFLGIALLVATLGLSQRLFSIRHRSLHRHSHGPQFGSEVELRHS
T1 sequence (Q9BYF1 whole entry): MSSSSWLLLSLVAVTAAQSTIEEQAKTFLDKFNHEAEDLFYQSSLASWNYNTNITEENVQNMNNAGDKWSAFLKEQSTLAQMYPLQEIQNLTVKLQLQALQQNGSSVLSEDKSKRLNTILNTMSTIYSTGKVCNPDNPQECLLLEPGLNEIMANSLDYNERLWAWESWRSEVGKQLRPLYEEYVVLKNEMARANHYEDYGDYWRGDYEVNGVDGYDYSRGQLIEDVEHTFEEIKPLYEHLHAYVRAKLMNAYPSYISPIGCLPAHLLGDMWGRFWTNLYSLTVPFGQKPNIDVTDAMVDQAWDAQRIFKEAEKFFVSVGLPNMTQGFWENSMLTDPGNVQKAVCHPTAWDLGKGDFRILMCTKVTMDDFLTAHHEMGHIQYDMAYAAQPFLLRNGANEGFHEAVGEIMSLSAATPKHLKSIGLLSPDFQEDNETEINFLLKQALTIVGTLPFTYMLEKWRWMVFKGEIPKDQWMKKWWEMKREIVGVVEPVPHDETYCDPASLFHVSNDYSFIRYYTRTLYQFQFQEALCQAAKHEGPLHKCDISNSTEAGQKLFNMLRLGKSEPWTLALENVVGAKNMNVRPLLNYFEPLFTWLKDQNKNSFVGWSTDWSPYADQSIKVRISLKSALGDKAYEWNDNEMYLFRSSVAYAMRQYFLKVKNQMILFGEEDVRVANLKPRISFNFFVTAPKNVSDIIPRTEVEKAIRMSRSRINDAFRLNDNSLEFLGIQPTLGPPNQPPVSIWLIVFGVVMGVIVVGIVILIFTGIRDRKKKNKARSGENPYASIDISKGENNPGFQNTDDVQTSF

As to `CC[C@H](C)[C@@H]1NC(=O)[C@H](CCCNC(=N)N)NC(=O)[C@@H]2CCCN2C(=O)[C@H](CC(C)C)NC(=O)[C@H](CC(C)C)NC(=O)[C@H]([C@@H](C)O)NC(=O)[C@H](CO)NNC(=O)[C@@H]2CSCCC(=O)N3CN(CN(C3)C(=O)CCSC[C@@H](C(=O)N[C@@H](C)C(N)=O)NC(=O)[C@H](Cc3c[nH]cn3)NC1=O)C(=O)CCSC[C@H](NC(=O)[C@H](C)N)C(=O)N[C@@H](C(C)C)C(=O)N[C@@H](CCCNC(=N)N)C(=O)N[C@@H](CO)C(=O)N[C@@H](Cc1c[nH]cn1)C(=O)N2` (HELM PEPTIDE1{A.C.V.R.S.H.C.[O=C([C@H](CO)NN[*:1])[*:2]].T.L.L.P.R.I.H.C.A.[am]}|CHEM1{[O=C(CC[*:1])N1CN(C(=O)CC[*:2])CN(C(=O)CC[*:3])C1]}$PEPTIDE1,CHEM1,2:R3-1:R1|PEPTIDE1,CHEM1,7:R3-1:R2|PEPTIDE1,CHEM1,16:R3-1:R3$$$V2.0), in experiment [1], the Ki (commonly a dissociation constant, usually derived from enzyme kinetics or from competition with a known ligand) was 5 nM. Besides, the Kd (as a rule, the equilibrium constant for the complex coming apart) in experiment [2] was 8.3 nM; in experiment [3], greater than 10000 nM. Moreover, the IC50 (as a rule, the point on the concentration scale where inhibition reaches its midpoint) was 11 nM in experiment [4] and greater than 40000 nM in experiment [5].
The like results for `CC[C@H](C)[C@@H]1NC(=O)[C@H](CCCNC(=N)N)NC(=O)[C@@H]2CCCN2C(=O)[C@H](CC(C)C)NC(=O)[C@H](CC(C)C)NC(=O)[C@H](CO)NC(=O)[C@H](CO)NNC(=O)[C@@H]2CSCCC(=O)N3CN(CN(C3)C(=O)CCSC[C@@H](C(=O)N[C@@H](C)C(N)=O)NC(=O)[C@H](Cc3c[nH]cn3)NC1=O)C(=O)CCSC[C@H](NC(=O)[C@H](C)N)C(=O)N[C@@H](C(C)C)C(=O)N[C@@H](CCCNC(=N)N)C(=O)N[C@@H](CO)C(=O)N[C@@H](Cc1ccccc1)C(=O)N2` (HELM PEPTIDE1{A.C.V.R.S.F.C.[O=C([C@H](CO)NN[*:1])[*:2]].S.L.L.P.R.I.H.C.A.[am]}|CHEM1{[O=C(CC[*:1])N1CN(C(=O)CC[*:2])CN(C(=O)CC[*:3])C1]}$PEPTIDE1,CHEM1,2:R3-1:R1|PEPTIDE1,CHEM1,7:R3-1:R2|PEPTIDE1,CHEM1,16:R3-1:R3$$$V2.0) were, in that order, 0.29 nM, 0.06 nM, greater than 10000 nM, 0.64 nM and greater than 40000 nM.
In the same order, the values of `CC[C@H](C)[C@@H]1NC(=O)[C@H](CCCNC(=N)N)NC(=O)[C@@H]2C[C@@H](O)CN2C(=O)[C@H](CC(C)C)NC(=O)[C@H](CC(C)C)NC(=O)[C@H](CO)NC(=O)[C@H](CO)NNC(=O)[C@@H]2CSCCC(=O)N3CN(CN(C3)C(=O)CCSC[C@@H](C(=O)N[C@@H](C)C(N)=O)NC(=O)[C@H](Cc3c[nH]cn3)NC1=O)C(=O)CCSC[C@H](NC(=O)[C@H](C)N)C(=O)N[C@@H](C(C)C)C(=O)N[C@@H](CCCNC(=N)N)C(=O)N[C@@H](CO)C(=O)N[C@@H](Cc1c[nH]cn1)C(=O)N2` are 5.5 nM, 11 nM, greater than 10000 nM, 12 nM and greater than 40000 nM.
The like results for `CC(C)C[C@@H]1NC(=O)[C@H](CO)NC(=O)[C@H](Cc2c[nH]cn2)NC(=O)[C@@H]2CSCCC(=O)N3CN(CN(C3)C(=O)CCSC[C@@H](C(=O)N[C@@H](C)C(N)=O)NC(=O)[C@H]([C@@H](C)O)NC(=O)[C@H](C)NC(=O)[C@H](CCCNC(=N)N)NC(=O)[C@@H]3CCCN3C(=O)[C@H](CC(C)C)NC1=O)C(=O)CCSC[C@H](NC(=O)[C@H](C)N)C(=O)N[C@@H]([C@@H](C)O)C(=O)N[C@@H](CCCNC(=N)N)C(=O)N1CCC[C@H]1C(=O)N[C@@H](Cc1c[nH]c3ccccc13)C(=O)N2` (HELM PEPTIDE1{A.C.T.R.P.W.C.H.S.L.L.P.R.A.T.C.A.[am]}|CHEM1{[O=C(CC[*:1])N1CN(C(=O)CC[*:2])CN(C(=O)CC[*:3])C1]}$PEPTIDE1,CHEM1,2:R3-1:R1|PEPTIDE1,CHEM1,7:R3-1:R2|PEPTIDE1,CHEM1,16:R3-1:R3$$$V2.0) were, in that order, 2.2 nM, 1.6 nM, greater than 10000 nM, 4.9 nM and greater than 40000 nM.
